Data on 29 compounds can be found in ChEMBL document CHEMBL3593226, “Discovery of small molecules with vasodilating characteristics and adjustable hydrolytic behavior” (Bioorg Med Chem, 2015).

Data set [1] has as its system Aorta. Put plainly: Vasodilating activity in potassium chloride-mediated precontracted guinea pig aorta compound treated every 45 mins by chart recorder analysis. The note with it: Cavia porcellus, 0.75 h. Type of data set: functional, tissue-based. A digest of the protocol:
(§1)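 Guinea pig aortic or pulmonary artery rings held at 19.6 mN resting tension and precontracted with 90 mM KCl. Compound added cumulatively every 45 min after a control period, with relaxation recorded on a chart recorder. Solvent-only effect subtracted. Mean ± SEM of 3–5 experiments; paired Student's t-test.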

Data set [2] is described as follows: Vasodilating activity in potassium chloride-mediated precontracted guinea pig pulmonary artery compound treated every 45 mins by chart recorder analysis. Type of data set: functional, tissue-based, Cavia porcellus. A digest of the protocol: as §1
For the next data set, the system named is Ileum. Put plainly: Spasmolytic activity in potassium chloride-mediated precontracted guinea pig terminal ileum compound treated every 45 mins by chart recorder analysis. Type of data set: functional, tissue-based. The note with it: Cavia porcellus, 0.75 h. A digest of the protocol: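 Guinea pig terminal ileum held at 4.9 mN resting tension and precontracted with 60 mM KCl. Compound added cumulatively every 45 min after a control period, with relaxation recorded on a chart recorder. Solvent-only effect subtracted. Stocks in distilled water or DMSO. Mean ± SEM of 3–5 experiments.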

A short description of data set [3]: Inotropic activity in electrically-stimulated guinea pig papillary muscle compound treated every 45 mins by chart recorder analysis. Type of data set: functional, tissue-based. The following applies: Cavia porcellus, 0.75 h. A digest of the protocol:
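Guinea pig papillary muscles driven electrically at 1 Hz, 3 ms pulses, amplitude 10% above threshold; resting tension 3.92 mN. After a 30 min control period, compound added cumulatively until steady state. Contraction force recorded on a chart recorder; solvent-only effect subtracted. Mean ± SEM of 4–5 experiments; paired t-test.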

A further data set concerns Right cardiac atrium. Briefly: Chronotropic activity in electrically-stimulated guinea pig right atrium compound treated every 45 mins by chart recorder analysis. In kind it is functional, tissue-based. The following applies: Cavia porcellus, 0.75 h. In short, it runs like this: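 Isolated guinea pig right atria, resting tension 10.37 mN. After a 30 min control period, compound added cumulatively to the bath until steady state. Rate change recorded on a chart recorder; solvent-only effect subtracted. Stocks in distilled water or DMSO. Mean ± SEM of 4–5 experiments; paired Student's t-test.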

Data set [4] in a line: Stability of the compound in D2O assessed as degradation product ratio at 20 mg/ml at 20 degC after 24 hrs by 1H-NMR spectroscopic analysis. Type of data set: ADME. A digest of the protocol:
(§2)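 Compound dissolved in D2O and kept at 20 °C. 1H NMR spectra taken at 1, 3, 5, 7 and 24 h, in triplicate. Compound-to-degradation-product ratio (%) used to follow hydrolysis. Half-life obtained from an equation fitted to the time-course data. Mean ± SEM of three independent experiments.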

Data set [5] in a line: Stability of the compound in D2O assessed as compound remaining at 20 mg/ml at 20 degC after 24 hrs by 1H-NMR spectroscopic analysis. In kind it is physicochemical. The following applies: read-out: Stability. In short, it runs like this:
as §2

A short description of data set [6]: Half life of the compound in D2O at 20 mg/ml at 20 degC by 1H-NMR spectroscopic analysis. Type of data set: physicochemical. In short, it runs like this: as §2
In data set [7] the test system is Aorta. Briefly: Vasodilating activity in potassium chloride-mediated precontracted guinea pig aorta at EC50 compound incubated in sealed tube filled with distilled water at room temperature for 24 hrs prior to testing by chart recorder analysis. The following applies: Cavia porcellus. In kind it is functional, tissue-based. In short, it runs like this: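 Compound dissolved in distilled water and kept sealed at room temperature for 24 h. The solution was then added at a single concentration to guinea pig aortic rings precontracted with 90 mM KCl. Change in contraction force recorded on a chart recorder for 5 min. Mean ± SEM of three experiments.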

For data set [8], the system named is Aorta. Put plainly: Vasodilating activity in potassium chloride-mediated precontracted guinea pig aorta at EC50 compound treated every 45 mins by chart recorder analysis in presence of 30 uM KATP channel inhibitor glibenclamide. Type of data set: functional.
The test system of data set [9] is Aorta. Briefly: Vasodilating activity in potassium chloride-mediated precontracted guinea pig aorta at EC50 compound treated every 45 mins by chart recorder analysis in presence of 100 uM KATP channel inhibitor glibenclamide. Type of data set: functional.
Data set [10] concerns Aorta. Briefly: Vasodilating activity in potassium chloride-mediated precontracted guinea pig aorta at EC50 compound treated every 45 mins by chart recorder analysis in presence of 100 uM eNOS inhibitor nitro-L-arginine. The note with it: Cavia porcellus. In kind it is functional, tissue-based.
A short description of data set [11]: Stability of the compound in D2O at 20 mg/ml at 20 degC measured over 24 hrs by 1H-NMR spectroscopic analysis. In kind it is physicochemical. In short, it runs like this: as §2

Calls of active or inactive are those of the source.

Take `Cc1nccn1C(=S)SCc1ccccc1`: the EC50 was 3.4 µM in the data set on Aorta [1]; 13 µM in [2]; 16 µM with Ileum; over 100 µM in [3]; 16 µM in the data set with Right cardiac atrium.
As for `CCCOC(=S)n1ccnc1`, the EC50 in the data set with Aorta [1] is 30 µM; in [2], 100 µM; in the data set on Ileum, 21 µM; in data set [3], over 100 µM; in the data set with Right cardiac atrium, over 100 µM.
Take `CCCCOC(=S)OCCCN(C)C`: the EC50 in the data set on Aorta [1] is over 100 µM; in data set [2], over 100 µM; with Ileum it was 17 µM; in data set [3], 4.3 µM; in the data set with Right cardiac atrium, over 100 µM.
Regarding `CCCOC(=S)OCCN(C)C`, the EC50 in the data set with Aorta [1] was over 100 µM; in data set [2] it was over 100 µM; in the data set with Ileum, over 100 µM; in data set [3] it was 58 µM; with Right cardiac atrium it was over 100 µM.
Take `C[N+](C)(C)CCOC(=S)OCC[N+](C)(C)C`: the EC50 (in the data set on Aorta [1]; in data set [2]; with Ileum; in data set [3]; in the data set with Right cardiac atrium) was over 100 µM throughout.
For `CCCCOC(=S)n1ccnc1`, the EC50 with Aorta [1] was 13 µM; in data set [2], 23 µM; in the data set with Ileum, 21 µM; in [3] it was over 100 µM; with Right cardiac atrium it was over 100 µM.
Regarding `CCOC(=S)N1CCN(C)CC1`, the EC50 (in the data set with Aorta [1]; in data set [2]; in the data set with Ileum; in data set [3]; in the data set on Right cardiac atrium) was over 100 µM throughout.
Regarding `CSC(=S)n1ccnc1C`, the EC50 is 6.3 µM with Aorta [1]; 11 µM in [2]; 9.5 µM with Ileum; over 100 µM in data set [3]; over 100 µM in the data set on Right cardiac atrium.
For `COc1ccc(CSC(=S)n2ccnc2)cc1`, the EC50 in the data set with Aorta [1] was 13 µM; in [2] it was 24 µM; with Ileum, over 100 µM; in data set [3], over 100 µM; in the data set with Right cardiac atrium, over 100 µM.
On to `CN(C)CCOC(=S)OCCN(C)C`, for which the EC50 (with Aorta [1]; in data set [2]; in the data set on Ileum; in data set [3]; in the data set on Right cardiac atrium) was over 100 µM in each case.
Turning to `S=C(SCc1ccccc1)n1ccnc1`, the EC50 with Aorta [1] was 20 µM; in data set [2] it was 63 µM; in the data set on Ileum, 40 µM; in data set [3], 30 µM; in the data set with Right cardiac atrium it was over 100 µM.
For `CCCCCCOC(=S)OCCCN(C)C` the same measures were over 100 µM, over 100 µM, 16 µM, 5.9 µM and 35 µM.
Regarding `COc1cc(CSC(=S)n2ccnc2)cc(OC)c1OC`, the EC50 was 3 µM with Aorta [1]; 7.9 µM in data set [2]; 15 µM in the data set on Ileum; 27 µM in data set [3]; over 100 µM in the data set with Right cardiac atrium.
For the compound `S=C(N1CCCCC1)n1ccnc1`, the EC50 (in the data set on Aorta [1]; in data set [2]; in the data set with Ileum; in data set [3]; with Right cardiac atrium) was over 100 µM in each case.
Consider `CSC(=S)n1c(C)nc2ccccc21`, for which the EC50 with Aorta [1] is 23 µM; in data set [2] it was 25 µM; with Ileum, 26 µM; in [3], 56 µM; with Right cardiac atrium it was over 100 µM.
On to `CC(=O)OCCSC(=S)n1ccnc1`, for which the EC50 in the data set with Aorta [1] was 5.8 µM; in [2], 24 µM; with Ileum, over 100 µM; in [3], 77 µM; with Right cardiac atrium it was over 100 µM.
For `CC(C)OC(=S)n1ccnc1`, the EC50 in the data set with Aorta [1] is 46 µM; in data set [2], over 100 µM; with Ileum it was 21 µM; in data set [3] it was over 100 µM; in the data set on Right cardiac atrium it was over 100 µM.
Take `CCOC(=S)OCCN(C)C`: the EC50 (in the data set with Aorta [1]; in data set [2]; in the data set with Ileum; in data set [3]; in the data set with Right cardiac atrium) was over 100 µM throughout.
For `CCCOC(=S)N1CCN(C)CC1`, the EC50 (in the data set with Aorta [1]; in [2]; in the data set on Ileum; in data set [3]; with Right cardiac atrium) was over 100 µM in each case.
`CCCOC(=S)OCCCN(C)C`: the EC50 in the data set with Aorta [1] is over 100 µM; in [2] it was over 100 µM; in the data set on Ileum, over 100 µM; in data set [3], 37 µM; with Right cardiac atrium, over 100 µM.
For `CCOC(=S)n1ccnc1.Cl`, the EC50 in the data set with Aorta [1] was 53 µM; in data set [2] it was 19 µM; with Ileum it was 4.8 µM; in data set [3], over 100 µM; in the data set on Right cardiac atrium, over 100 µM. Moreover, the Ratio in data set [4] is 0.35. In addition, in data set [5], the remaining at 24 h, 20 mg/ml worked out at 26%. Besides, the half-life at 20 mg/ml in data set [6] is 6.5 h. In addition, the result with Aorta [7] was inactive.
As to `S=C(OC1CCCC1)n1ccnc1`, the EC50 is 36 µM in the data set on Aorta [1]; over 100 µM in data set [2]; 16 µM in the data set on Ileum; over 100 µM in [3]; over 100 µM with Right cardiac atrium.
`CC(C)CN(CC(C)C)C(=S)n1ccnc1`: the EC50 in the data set with Aorta [1] amounted to 14 µM; in data set [2], 26 µM; in the data set on Ileum, 17 µM; in data set [3], 6.5 µM; in the data set with Right cardiac atrium, 48 µM.
With `Cl.S=C(OC1CCCCC1)n1ccnc1`, the EC50 with Aorta [1] was 14 µM; in data set [2], 24 µM; in the data set with Ileum it was over 100 µM; in [3], over 100 µM; in the data set with Right cardiac atrium it was over 100 µM. Further, in [4], the Ratio was 0.09. In addition, the remaining at 24 h, 20 mg/ml in data set [5] came out at 8%. The same compound showed a half-life at 20 mg/ml in [6] of 12.3 h. Further, the outcome with Aorta [8] (Cavia porcellus), with Aorta [7], with Aorta [9] (Cavia porcellus) and in the data set on Aorta [10] was inactive.
For the compound `CCOC(=O)CCSC(=S)n1ccnc1`, the EC50 was 16 µM with Aorta [1]; 20 µM in [2]; 32 µM in the data set on Ileum; over 100 µM in data set [3]; over 100 µM in the data set with Right cardiac atrium.
As for `O=C(OC1CCCCC1)n1ccnc1`, the EC50 (in the data set on Aorta [1]; in data set [2]; with Ileum; in data set [3]; with Right cardiac atrium) was over 100 µM each time.
Take `CCOC(=S)OCCCN(C)C`: the EC50 (in the data set on Aorta [1]; in data set [2]; with Ileum; in data set [3]; with Right cardiac atrium) was over 100 µM each time.
Turning to `CC(C)OC(=O)n1ccnc1`, the concentration for a half-maximal effect (EC50) (with Aorta [1]; in [2]; in the data set on Ileum; in data set [3]; in the data set with Right cardiac atrium) was over 100 µM throughout.
As to `CSC(=S)n1ccnc1.Cl`, the EC50 is 7.8 µM in the data set on Aorta [1]; 6.9 µM in data set [2]; 5.7 µM with Ileum; 78 µM in [3]; over 100 µM in the data set with Right cardiac atrium. The Stability result in [11] is given as “Stable”. Also, the Activity with Aorta [8] and in the data set on Aorta [9] was 50% in each case.

As usually defined, the EC50 is the concentration needed to bring the measured effect to its halfway point. What is called half-life is the time in which the quantity being followed falls by half.
